# Results taken from ChEMBL document CHEMBL4038305, “Benzoxaborole Antimalarial Agents. Part 5. Lead Optimization of Novel Amide Pyrazinyloxy Benzoxaboroles and Identification of a Preclinical Candidate” (J Med Chem, 2017).
# pIC50: −log10 of the molar value.
# Legend:
# Plasmodium berghei [1] = experiment: Antimalarial activity against Plasmodium berghei infected in Swiss Webster mouse assessed as mouse survival rate at 3 mg/kg administered once daily via oral gavage for 4 consecutive days beginning 1 hr after infection measured on day 8 post infection relative to control; format: functional
# Outline: (§1)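 P. berghei-infected erythrocytes taken from a previously infected mouse were injected intraperitoneally. Oral dosing, once daily for 4 consecutive days, began 1 h after infection, in polyethylene glycol 300/propylene glycol/water (55/25/20 by weight). Chloroquine at 30 mg/kg was the positive control, with a vehicle-only group. Percent survival was recorded daily from day 4 to day 20.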
# Plasmodium berghei [2] = experiment: Antimalarial activity against Plasmodium berghei infected in Swiss Webster mouse assessed as mouse survival rate at 0.3 mg/kg administered once daily via oral gavage for 4 consecutive days beginning 1 hr after infection measured on day 8 post infection relative to control; format: functional
# Outline: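 Mice given an intraperitoneal injection of P. berghei-infected erythrocytes taken from a previously infected animal. Oral dosing once daily for 4 consecutive days, starting 1 h after infection. Vehicle: polyethylene glycol 300/propylene glycol/water (weight ratio 55/25/20). Percent survival recorded daily from day 4 to day 20. Chloroquine 30 mg/kg and vehicle-only groups served as controls.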
# Salmonella typhimurium [3] = experiment: Genotoxicity in Salmonella typhimurium TA1537 assessed as number of revertants per plate at 5 ug/plate in presence of rat liver S9 fraction by Ames test (reference value: 11 +/- 4); format: toxicity; conditions: salmonella enterica subsp. enterica serovar typhimurium
# Plasmodium falciparum [4] = experiment: Antimalarial activity against intraerythrocytic stage of Plasmodium falciparum assessed as time required to clear 99.9% of initial parasite population at 10 times IC50 preincubated for 24 hrs followed by [3H]-hypoxanthine addition measured after 24 hrs by scintillation counting method; format: functional
# Outline: (§2)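 In vitro P. falciparum parasite reduction ratio assay run at 10×, 30× and 100× IC50. Derived parameters: lag phase (time to maximal killing), PRR (parasites killed per life cycle) and PCT99.9% (time to clear 99.9% of the initial parasite population).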
# Salmonella typhimurium [5] = experiment: Genotoxicity in Salmonella typhimurium TA1535 assessed as number of revertants per plate at 15 ug/plate in presence of rat liver S9 fraction by Ames test (reference value: 10); format: toxicity; conditions: salmonella enterica subsp. enterica serovar typhimurium
# Plasmodium falciparum [6] = experiment: Antimalarial activity against Plasmodium falciparum T9/94 infected in human erythrocytes assessed as reduction in [3H]-hypoxanthine incorporation preincubated for 24 hrs followed by [3H]-hypoxanthine addition measured after 24 hrs by scintillation counting method; format: functional, cell-based
# Salmonella typhimurium [7] = experiment: Genotoxicity in Salmonella typhimurium TA1535 assessed as number of revertants per plate at 1500 ug/plate in presence of rat liver S9 fraction by Ames test (reference value: 10); format: toxicity; conditions: salmonella enterica subsp. enterica serovar typhimurium
# Escherichia coli [8] = experiment: Genotoxicity in Escherichia coli WP2uvrA assessed as number of revertants per plate at 150 ug/plate in absence of rat liver S9 fraction by Ames test (reference value: 45 +/- 9); format: toxicity
# Salmonella typhimurium [9] = experiment: Genotoxicity in Salmonella typhimurium TA1537 assessed as number of revertants per plate at 500 ug/plate in presence of rat liver S9 fraction by Ames test (reference value: 11 +/- 4); format: toxicity; conditions: salmonella enterica subsp. enterica serovar typhimurium
# Salmonella typhimurium [10] = experiment: Genotoxicity in Salmonella typhimurium TA1535 assessed as number of revertants per plate at 50 ug/plate in presence of rat liver S9 fraction by Ames test (reference value: 10); format: toxicity; conditions: salmonella enterica subsp. enterica serovar typhimurium
# Salmonella typhimurium [11] = experiment: Genotoxicity in Salmonella typhimurium TA98 assessed as number of revertants per plate at 5 ug/plate in absence of rat liver S9 fraction by Ames test (reference value: 14 +/- 6); format: toxicity; conditions: salmonella enterica subsp. enterica serovar typhimurium
# Salmonella typhimurium [12] = experiment: Genotoxicity in Salmonella typhimurium TA98 assessed as number of revertants per plate at 15 ug/plate in absence of rat liver S9 fraction by Ames test (reference value: 14 +/- 6); format: toxicity; conditions: salmonella enterica subsp. enterica serovar typhimurium
# [13] = AUC in rat at 2000 mg/kg administered via oral gavage; format: ADME, organism-based; conditions: in vivo
# Plasmodium falciparum [14] = experiment: Antimalarial activity against intraerythrocytic stage of Plasmodium falciparum assessed as parasite reduction ratio at 10 times IC50 preincubated for 24 hrs followed by [3H]-hypoxanthine addition measured after 24 hrs by scintillation counting method; format: functional; outline: as §2
# Salmonella typhimurium [15] = experiment: Genotoxicity in Salmonella typhimurium TA100 assessed as number of revertants per plate at 5000 ug/plate in absence of rat liver S9 fraction by Ames test (reference value: 154 +/- 9); format: toxicity; conditions: salmonella enterica subsp. enterica serovar typhimurium
# Lymphocyte [16] = experiment: Genotoxicity in human lymphocytes assessed as increase in frequency of micronucleated cells at 80 ug/mL after 28 hrs in absence of rat liver S9 fraction by micronucleus assay (reference value: 0.74%); format: toxicity, cell-based
# Salmonella typhimurium [17] = experiment: Genotoxicity in Salmonella typhimurium TA100 assessed as number of revertants per plate at 50 ug/plate in presence of rat liver S9 fraction by Ames test (reference value: 141 +/- 1); format: toxicity; conditions: salmonella enterica subsp. enterica serovar typhimurium
# Salmonella typhimurium [18] = experiment: Genotoxicity in Salmonella typhimurium TA100 assessed as number of revertants per plate at 5 ug/plate in presence of rat liver S9 fraction by Ames test (reference value: 141 +/- 1); format: toxicity; conditions: salmonella enterica subsp. enterica serovar typhimurium
# Salmonella typhimurium [19] = experiment: Genotoxicity in Salmonella typhimurium TA1537 assessed as number of revertants per plate at 5 ug/plate in absence of rat liver S9 fraction by Ames test (reference value: 19 +/- 9); format: toxicity; conditions: salmonella enterica subsp. enterica serovar typhimurium
# Lymphocyte [20] = experiment: Genotoxicity in human lymphocytes assessed as replication index at 355.15 ug/mL after 3 hrs in presence of rat liver S9 fraction by micronucleus assay relative to control; format: toxicity, cell-based; conditions: s9, 3 h
# Outline: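 Human lymphocytes exposed for 3 h with or without rat liver S9, or 28 h without S9, with 1% DMSO as vehicle control. Replication index = (binucleated + 2 × multinucleated cells)/total cells. Cytotoxicity (%) = 100 − (RI treated/RI vehicle) × 100.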
# Salmonella typhimurium [21] = experiment: Genotoxicity in Salmonella typhimurium TA100 assessed as number of revertants per plate at 500 ug/plate in presence of rat liver S9 fraction by Ames test (reference value: 141 +/- 1); format: toxicity; conditions: salmonella enterica subsp. enterica serovar typhimurium
# Escherichia coli [22] = experiment: Genotoxicity in Escherichia coli WP2uvrA assessed as number of revertants per plate at 1500 ug/plate in absence of rat liver S9 fraction by Ames test (reference value: 45 +/- 9); format: toxicity
# Salmonella typhimurium [23] = experiment: Genotoxicity in Salmonella typhimurium TA98 assessed as number of revertants per plate at 50 ug/plate in absence of rat liver S9 fraction by Ames test (reference value: 14 +/- 6); format: toxicity; conditions: salmonella enterica subsp. enterica serovar typhimurium
# Salmonella typhimurium [24] = experiment: Genotoxicity in Salmonella typhimurium TA100 assessed as number of revertants per plate at 15 ug/plate in presence of rat liver S9 fraction by Ames test (reference value: 141 +/- 1); format: toxicity; conditions: salmonella enterica subsp. enterica serovar typhimurium
# Salmonella typhimurium [25] = experiment: Genotoxicity in Salmonella typhimurium TA98 assessed as number of revertants per plate at 5 ug/plate in presence of rat liver S9 fraction by Ames test (reference value: 19 +/- 8); format: toxicity; conditions: salmonella enterica subsp. enterica serovar typhimurium
# Salmonella typhimurium [26] = experiment: Genotoxicity in Salmonella typhimurium TA100 assessed as number of revertants per plate at 1.5 ug/plate in absence of rat liver S9 fraction by Ames test (reference value: 154 +/- 9); format: toxicity; conditions: salmonella enterica subsp. enterica serovar typhimurium
# Plasmodium berghei [27] = experiment: Antimalarial activity against Plasmodium berghei infected in Swiss Webster mouse assessed as mouse survival rate at 3.7 mg/kg administered once daily via oral gavage for 4 consecutive days beginning 1 hr after infection measured on day 8 post infection relative to control; format: functional; outline: as §1
# Salmonella typhimurium [28] = experiment: Genotoxicity in Salmonella typhimurium TA1537 assessed as number of revertants per plate at 1500 ug/plate in presence of rat liver S9 fraction by Ames test (reference value: 11 +/- 4); format: toxicity; conditions: salmonella enterica subsp. enterica serovar typhimurium
smiles,measurement,setting,value
Cc1c(Oc2cnc(C(=O)NC(C)CO)cn2)ccc2c1B(O)OC2 (stereo not drawn),survival at 3 mg/kg,Plasmodium berghei [1],0%
same,survival at 0.3 mg/kg,Plasmodium berghei [2],0%
Cc1c(Oc2cnc(C(=O)N3CC(C)(O)C3)cn2)ccc2c1B(O)OC2,Activity,Salmonella typhimurium [3],22
same,T99.9%,Plasmodium falciparum [4],36 h
same,Activity,Salmonella typhimurium [5],12
same,pIC50,Plasmodium falciparum [6],7.27
same,Activity,Salmonella typhimurium [7],10
same,Activity,Escherichia coli [8],56
same,Activity,Salmonella typhimurium [9],17
same,Activity,Salmonella typhimurium [10],11
same,Activity,Salmonella typhimurium [11],12
same,Activity,Salmonella typhimurium [12],15
same,AUC,[13],742 µg·h/mL
same,log(ratio),Plasmodium falciparum [14],4.1
same,Activity,Salmonella typhimurium [15],20
same,Activity,Lymphocyte [16],1.28%
same,Activity,Salmonella typhimurium [17],136
same,Activity,Salmonella typhimurium [18],128
same,Activity,Salmonella typhimurium [19],15
same,Activity,Lymphocyte [20],7%
same,Activity,Salmonella typhimurium [21],132
same,Activity,Escherichia coli [22],33
same,Activity,Salmonella typhimurium [23],14
same,Activity,Salmonella typhimurium [24],149
same,Activity,Salmonella typhimurium [25],15
same,Activity,Salmonella typhimurium [26],144
same,survival at 3.7 mg/kg,Plasmodium berghei [27],0%
same,Activity,Salmonella typhimurium [28],8
